Results as given in article PMC10470302 (iScience, 2023).

How the values were obtained:
[1] = biological target: CHERP (SCAF6) (UniProt Q8IWX8); assay: GST-CTD pull-down, label-free LC-MS/MS; details: reference: GST-CTD, buffer with no kinase; sites S2
[2] = test system: Ser2/Thr4 phosphorylation on RNA polymerase II, HEK293 cells; assay: Western blot of Pol II phosphorylation after flavopiridol; format: cell-based, human; details: time course (Figure S10A)
[3] = test system: CHERP recruitment to the genome, HEK293 cells; assay: ChIP-seq of CHERP; format: cell-based, human; details: 2μM flavopiridol, HA-CHERP in HEK293 cells, HA antibody ChIP-seq
[4] = test system: Pol II (RPB1, pSer2, pThr4), HEK293 cells; assay: Co-immunoprecipitation with Pol II; format: cell-based, human; details: HEK293 extracts, western blot, at least three independent replicates
How it was run: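 Protein G beads were loaded overnight at 4°C with 3 µg antibody or control IgG. 250 µg protein was bound for 2 h, washed three times, eluted by boiling 5 min in 2× SDS buffer, then immunoblotted.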

[5] = test system: pSer2 Pol II and CHERP in HEK293 cells; assay: Immunofluorescence colocalization of CHERP and pSer2 Pol II; format: cell-based, human; details: transfected HEK293 cells, confocal, no flavopiridol, N = 7
How it was run: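 HEK293 cells were transfected (Fugene, 1:3 plasmid:reagent) with HA-CHERP or HA-CHERPΔCID, fixed 15 min in 1% formaldehyde at room temperature, and permeabilized with 0.2% Triton X-100. They were blocked 30 min in 2% BSA, then given primary antibody and Alexa Fluor 488/568 secondary, 1 h each at room temperature. Pearson coefficients were computed with threshold, from 7 cells across at least two biological replicates.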

## yeast CTD (GST-yCTD 26x) CTD, 26 heptad repeats GST-CTD treated with DYRK1A
[1]
  fold change: 2.9

## CN1CC[C@H](c2c(O)cc(O)c3c(=O)cc(-c4ccccc4Cl)oc23)[C@H](O)C1 [flavopiridol]
[2]
  Ser2/Thr4 phosphorylation on RNA polymerase II: caused Ser2/Thr4 phosphorylation to be reduced
[3]
  CHERP recruitment to the genome with flavopiridol: great reduction of CHERP recruitment to the genome

B1: CHERP: calcium homeostasis endoplasmic reticulum protein; endogenous or HA-tagged full-length (protein)
chain: MEMPLPPDDQELRNVIDKLAQFVARNGPEFEKMTMEKQKDNPKFSFLFGGEFYSYYKCKLALEQQQLICKQQTPELEPAATMPPLPQPPLAPAAPIPPAQGAPSMDELIQQSQWNLQQQEQHLLALRQEQVTAAVAHAVEQQMQKLLEETQLDMNEFDNLLQPIIDTCTKDAISAGKNWMFSNAKSPPHCELMAGHLRNRITADGAHFELRLHLIYLINDVLHHCQRKQARELLAALQKVVVPIYCTSFLAVEEDKQQKIARLLQLWEKNGYFDDSIIQQLQSPALGLGQYQATLINEYSSVVQPVQLAFQQQIQTLKTQHEEFVTSLAQQQQQQQQQQQQLQMPQMEAEVKATPPPPAPPPAPAPAPAIPPTTQPDDSKPPIQMPGSSEYEAPGGVQDPAAAGPRGPGPHDQIPPNKPPWFDQPHPVAPWGQQQPPEQPPYPHHQGGPPHCPPWNNSHEGMWGEQRGDPGWNGQRDAPWNNQPDAAWNSQFEGPWNSQHEQPPWGGGQREPPFRMQRPPHFRGPFPPHQQHPQFNQPPHPHNFNRFPPRFMQDDFPPRHPFERPPYPHRFDYPQGDFPAEMGPPHHHPGHRMPHPGINEHPPWAGPQHPDFGPPPHGFNGQPPHMRRQGPPHINHDDPSLVPNVPYFDLPAGLMAPLVKLEDHEYKPLDPKDIRLPPPMPPSERLLAAVEAFYSPPSHDRPRNSEGWEQNGLYEFFRAKMRARRRKGQEKRNSGPSRSRSRSKSRGRSSSRSNSRSSKSSGSYSRSRSRSCSRSYSRSRSRSRSRSRSSRSRSRSQSRSRSKSYSPGRRRRSRSRSPTPPSSAGLGSNSAPPIPDSRLGEENKGHQMLVKMGWSGSGGLGAKEQGIQDPIKGGDVRDKWDQYKGVGVALDDPYENYRRNKSYSFIARMKARDECK
[4]
  co-immunoprecipitation with Pol II or its phosphorylation forms: interacted with total Pol II
[5]
  colocalization correlation value (Pearson), CHERP vs pSer2 Pol II: 0.77
